From ChEMBL document CHEMBL4402565, “α-Ketoamides as Broad-Spectrum Inhibitors of Coronavirus and Enterovirus Replication: Structure-Based Design, Synthesis, and Activity Assessment” (J Med Chem, 2020)

Assays:
[1] = Therapeutic index, ratio of CC50 for monkey Vero E6 cells to EC50 for SARS coronavirus infected in monkey Vero E6 cells; format: toxicity, cell-based, Vero C1008; conditions: read-out: Ratio CC50/EC50
Human coronavirus 229E = assay: Antiviral activity against Human coronavirus 229E infected in HuH7 cells expressing T7 RNA polymerase assessed as reduction in virus-induced cytopathic effect incubated for 48 hrs by Alamar blue based assay; format: functional, organism-based; conditions: Huh-7, 48 h
[2] = Inhibition of SARS coronavirus M protease using Dabcyl-KTSAVLQ-SGFRKM-E(Edans)-NH2 as substrate incubated for 10 mins by fluorospectrometry; parameters: species or system Severe acute respiratory syndrome-related coronavirus
Procedure, shortened: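 FRET cleavage assay with 0.5 µM recombinant SARS-CoV Mpro (authentic termini) in 20 mM Tris-HCl, 100 mM NaCl, 1 mM EDTA, 1 mM DTT, pH 7.3. Enzyme was preincubated with inhibitor (0–100 µM) for 10 min at 37 °C, then 20 µM final substrate was added. Fluorescence was read at ex 360/em 460 nm. Triplicate, mean ± SD; IC50 from curve fitting.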

[3] = tested on: Middle East respiratory syndrome-related coronavirus; assay: Antiviral activity against Middle East respiratory syndrome coronavirus infected in Vero cells assessed as reduction in virus-induced cytopathic effect incubated for 3 days by non-radioactive cell proliferation assay; format: functional, organism-based; conditions: 72 h
[4] = Cytotoxicity against human RD cells assessed as reduction in cell viability incubated for 3 days by MTS assay; format: cell-based
[5] = Cytotoxicity against human HuH7 cells expressing T7 RNA polymerase assessed as reduction in cell viability incubated for 2 days by non-radioactive cell proliferation assay; format: cell-based, Huh-7
[6] = Antiviral activity against […] infected in HuH7 cells expressing T7 RNA polymerase assessed as reduction in viral RNA replication incubated for 24 hrs by luciferase reporter gene assay; format: functional, organism-based; conditions: B3, Huh-7, 24 h
Procedure, shortened: (§1)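 Huh-T7 cells (DMEM, 2 mM glutamine, penicillin/streptomycin, 10% FCS growth or 2% maintenance, G-418 400 μg·mL⁻¹) transfected with enteroviral replicon. Compound added in growth medium at 40 μM for screening or 0, 1.25, 2.5, 5, 10, 20, 40 μM for EC50. After 24 h, cells lysed and luciferase activity read. Triplicate or quadruplicate, mean ± SD.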

Enterovirus A71 [7] = assay: Antiviral activity against Enterovirus A71 infected in HuH7 cells expressing T7 RNA polymerase assessed as reduction in viral RNA replication incubated for 24 hrs by luciferase reporter gene assay; format: functional, organism-based; conditions: Enterovirus A, Huh-7, 24 h; procedure, shortened: as §1
rhinovirus A2 = assay: Antiviral activity against Human rhinovirus 2 infected in HeLa Rh cells assessed as reduction in virus-induced cytopathic effect incubated for 3 days by MTS assay; format: functional, organism-based; conditions: Rhinovirus A, 72 h
Procedure, shortened: (§2)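 CPE reduction assay. RD (EV-A71) or HeLa Rh (EV-D68, HRV) cells seeded 24 h earlier in medium with 2% FCS; HRV2/HRV14 medium contained 30 mM MgCl₂. Serial compound dilutions added with virus. At 3 days post infection, 5% MTS added for 1 h at 37 °C and OD498 read. EC50 taken as 50% protection versus controls by logarithmic interpolation; morphology also checked microscopically.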

[8] = Inhibition of […] protease 3C using DabcylKEALFQ-GPPQF-E(Edans)-NH2 as substrate incubated for 10 mins by fluorospectrometry; parameters: species or system Coxsackievirus
Procedure, shortened: (§3)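 FRET cleavage assay in 20 mM Tris-HCl, 100 mM NaCl, 1 mM EDTA, 1 mM DTT, pH 7.3. Final enzyme 2 μM for CVB3 3Cpro or 3 μM for EV-A71 3Cpro, preincubated with inhibitor (0–100 μM) for 10 min at 37 °C. Reaction started with 20 μM final Dabcyl-KEALFQ↓GPPQF-E(Edans)-NH₂. Edans dequenching read at ex 360/em 460 nm. Triplicate, mean ± SD.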

[9] = Antiviral activity against […] infected in HuH7 cells expressing T7 RNA polymerase assessed as reduction in virus-induced cytopathic effect incubated for 2 days by non-radioactive cell proliferation assay; format: functional, organism-based; conditions: B3, Huh-7, 48 h
[10] = Therapeutic index, ratio of CC50 for human HuH7 cells expressing T7 RNA polymerase to EC50 for Human coronavirus 229E infected in human HuH7 cells expressing T7 RNA polymerase; format: toxicity, cell-based; conditions: read-out: Ratio CC50/EC50
Procedure, shortened: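 Huh7 cells were infected with HCoV-229E at […] for 1.5 h at 37 °C and washed. Complete DMEM containing inhibitor (0–40 µM) was added. […] CC50 came from a parallel AlamarBlue viability assay normalised to no-inhibitor and 1% Triton X-100 controls. Therapeutic index = CC50/EC50.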

SARS-CoV [11] = assay: Antiviral activity against SARS coronavirus infected in HuH7 cells expressing T7 RNA polymerase assessed as reduction in viral RNA replication incubated for 24 hrs by luciferase reporter gene assay; format: functional, organism-based; conditions: Severe acute respiratory syndrome-related coronavirus, Huh-7, 24 h
Procedure, shortened: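 SARS-CoV replicon (DNA-launched, Renilla luciferase reporter) was transfected into Huh-T7 cells at 80–90% confluency. Compound at 0, 1.25, 2.5, 5, 10, 20 or 40 µM in growth medium was added after transfection. At 24 h, cells were lysed and luciferase activity measured. Runs were in triplicate or quadruplicate, reported as mean ± SD.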

[12] = Cytotoxicity against human HeLa Rh cells assessed as reduction in cell viability incubated for 3 days by MTS assay; format: cell-based
[13] = Therapeutic index, ratio of CC50 for human HeLa Rh cells to EC50 for Human rhinovirus 2 infected in human HeLa Rh cells; format: toxicity, cell-based; conditions: read-out: Ratio CC50/EC50
[14] = Inhibition of human coronavirus NL63 M protease using Dabcyl-KTSAVLQ-SGFRKM-E(Edans)-NH2 as substrate incubated for 10 mins by fluorospectrometry
Procedure, shortened: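 0.5 μM final HCoV-NL63 Mpro preincubated 10 min at 37 °C with inhibitor (0–100 μM) in pH 7.3 Tris buffer (100 mM NaCl, 1 mM EDTA, 1 mM DTT). Cleavage of 20 μM Dabcyl-KTSAVLQ↓SGFRKM-E(Edans)-NH₂ followed by fluorescence at 460 nm with 360 nm excitation. IC50 from triplicate measurements, mean ± SD.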

[15] = Therapeutic index, ratio of CC50 for human HeLa Rh cells to EC50 for Human rhinovirus 14 infected in human HeLa Rh cells; format: toxicity, cell-based; conditions: read-out: Ratio CC50/EC50
SARS-CoV [16] = assay: Antiviral activity against SARS coronavirus infected in Vero E6 cells assessed as reduction in virus-induced cytopathic effect incubated for 2 days by non-radioactive cell proliferation assay; format: functional, organism-based; conditions: Severe acute respiratory syndrome-related coronavirus, Vero C1008, 48 h
[17] = Therapeutic index, ratio of CC50 for human RD cells to EC50 for Enterovirus A71 infected in human RD cells; format: toxicity, cell-based; conditions: read-out: Ratio CC50/EC50
Procedure, shortened: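 RD cells were seeded 24 h ahead in 2% FCS medium, then given compound serial dilutions plus EV-A71 (BRCR) inoculum. After 3 days, MTS was added for 1 h at 37 °C and OD498 read. EC50 was interpolated as the concentration giving 50% protection from CPE. CC50 was measured on uninfected host cells by viability or cytotoxicity kits. Index = CC50/EC50.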

rhinovirus B14 = assay: Antiviral activity against Human rhinovirus 14 infected in HeLa Rh cells assessed as reduction in virus-induced cytopathic effect incubated for 3 days by MTS assay; format: functional, organism-based; conditions: Rhinovirus B, 72 h; procedure, shortened: as §2
[18] = Therapeutic index, ratio of CC50 for human HeLa Rh cells to EC50 for Enterovirus D68 infected in human HeLa Rh cells; format: toxicity, cell-based; conditions: read-out: Ratio CC50/EC50
[19] = Therapeutic index, ratio of CC50 for human HuH7 cells expressing T7 RNA polymerase to EC50 for […] infected in human HuH7 cells expressing T7 RNA polymerase; format: toxicity, cell-based; conditions: read-out: Ratio CC50/EC50
enterovirus D68 = assay: Antiviral activity against Enterovirus D68 infected in HeLa Rh cells assessed as reduction in virus-induced cytopathic effect incubated for 3 days by MTS assay; format: functional, organism-based; conditions: Enterovirus D, 72 h; procedure, shortened: as §2
[20] = tested on: Middle East respiratory syndrome-related coronavirus; assay: Antiviral activity against Middle East respiratory syndrome coronavirus infected in HuH7 cells expressing T7 RNA polymerase assessed as reduction in virus-induced cytopathic effect incubated for 2 days by non-radioactive cell proliferation assay; format: functional, organism-based; conditions: Huh-7, 48 h
[21] = Inhibition of Enterovirus A71 protease 3C using DabcylKEALFQ-GPPQF-E(Edans)-NH2 as substrate incubated for 10 mins by fluorospectrometry; procedure, shortened: as §3
[22] = Therapeutic index, ratio of CC50 for human HuH7 cells expressing T7 RNA polymerase to EC50 for Middle East respiratory syndrome coronavirus infected in human HuH7 cells expressing T7 RNA polymerase; format: toxicity, cell-based; conditions: read-out: Ratio CC50/EC50
[23] = Therapeutic index, ratio of CC50 for monkey Vero cells to EC50 for Middle East respiratory syndrome coronavirus infected in monkey Vero cells; format: toxicity, cell-based; conditions: read-out: Ratio CC50/EC50
Enterovirus A71 [24] = assay: Antiviral activity against Enterovirus A71 infected in RD cells assessed as reduction in virus-induced cytopathic effect incubated for 3 days by MTS assay; format: functional, organism-based; conditions: Enterovirus A, 72 h; procedure, shortened: as §2

Compound: O=C(/C=C/c1ccccc1)N[C@@H](Cc1ccccc1)C(=O)N[C@@H](C[C@@H]1CCNC1=O)C(=O)C(=O)NCc1ccccc1
- selectivity ratio [1]: > 10
- EC50 (Human coronavirus 229E): 11.8 µM
- IC50 [2]: 1.95 µM
- EC50 [3]: 13.4 µM
- CC50 at 72 h [4]: 97 µM
- CC50 at 48 h [5]: > 265 µM
- EC50 [6]: 4.5 µM
- EC50 (Enterovirus A71 [7]): 4.5 µM
- EC50 (rhinovirus A2): 5.6 µM
- IC50 [8]: 6.56 µM
- EC50 [9]: 14 µM
- selectivity ratio [10]: > 10
- EC50 (SARS-CoV [11]): 2 µM
- CC50 at 72 h [12]: 35.5 µM
- selectivity ratio [13]: > 15
- IC50 [14]: > 50 µM
- selectivity ratio [15]: > 15
- EC50 (SARS-CoV [16]): 5.8 µM
- selectivity ratio [17]: > 10
- EC50 (rhinovirus B14): 4.3 µM
- selectivity ratio [18]: > 10
- selectivity ratio [19]: > 10
- EC50 (enterovirus D68): 0.48 µM
- EC50 [20]: 0.0048 µM
- IC50 [21]: 1.22 µM
- selectivity ratio [22]: > 10
- selectivity ratio [23]: > 10
- EC50 (Enterovirus A71 [24]): 9.8 µM
